Reference: publication PMC8830944 (Molecular Diversity, 2022)
Values after ≈ are worked out from the molar mass of the structure shown.

Key:
C. tropicalis = experiment: Antifungal MIC, liquid growth inhibition; assay type: cell-based; settings: Candida tropicalis, 24 h, read-out: Antifungal activity, MIC90
Method in brief: (§1)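 Clinical isolates from patient specimens, one isolate per patient. Yeasts were grown in YPD at 37 °C for 16 h with 150 rpm shaking, then subcultured to OD 0.3. Inoculum was set to 0.5 McFarland and diluted 1:500 in RPMI 1640 […]. CLSI broth microdilution used final compound concentrations of 256–0.125 µg/mL. MIC90 is the concentration inhibiting 90% of the strains tested per species.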

C. neoformans = experiment: Antifungal MIC, liquid growth inhibition; assay type: cell-based; settings: Cryptococcus neoformans, 24 h, read-out: Antifungal activity, MIC90
Method in brief: as §1

C. albicans = experiment: Antifungal MIC, liquid growth inhibition; assay type: cell-based; settings: Candida albicans, 24 h, read-out: Antifungal activity, MIC90
Method in brief: as §1

PAMPA = assay type: in vitro ADME; settings: for Papp at 5 h, 500 µM: pH 7.4

MIC90 (C. tropicalis) [µg/mL]	MIC90 (C. neoformans) [µg/mL]	MIC90 (C. albicans) [µg/mL]	Papp at 5 h, 500 µM (PAMPA) [×10⁻⁶ cm/s]	Membrane retention (PAMPA; phosphatidylcholine in dodecane, pH 7.4, 5 h, r.t.) [%]	Structure (SMILES)
2 (≈ 6.53 µM)	2 (≈ 6.53 µM)	2 (≈ 6.53 µM)	–	–	OC(Cn1cncn1)(Cn1cncn1)c1ccc(F)cc1F [F, Fluconazole]
–	–	–	0.3	–	O=C(N[C@H](CO)[C@H](O)c1ccc([N+](=O)[O-])cc1)C(Cl)Cl [Chloramphenicol]
–	–	–	1.84	3.2	Cn1c(=O)c2c(ncn2C)n(C)c1=O [Caffeine]
